Experimental data of several laboratories.
Protocols differ between the studies behind these lines.
Target: Myosin-IIIb (MYO3B, Homo sapiens, UniProt Q8WXR4)
Residues used in one study (Q8WXR4 1-1341): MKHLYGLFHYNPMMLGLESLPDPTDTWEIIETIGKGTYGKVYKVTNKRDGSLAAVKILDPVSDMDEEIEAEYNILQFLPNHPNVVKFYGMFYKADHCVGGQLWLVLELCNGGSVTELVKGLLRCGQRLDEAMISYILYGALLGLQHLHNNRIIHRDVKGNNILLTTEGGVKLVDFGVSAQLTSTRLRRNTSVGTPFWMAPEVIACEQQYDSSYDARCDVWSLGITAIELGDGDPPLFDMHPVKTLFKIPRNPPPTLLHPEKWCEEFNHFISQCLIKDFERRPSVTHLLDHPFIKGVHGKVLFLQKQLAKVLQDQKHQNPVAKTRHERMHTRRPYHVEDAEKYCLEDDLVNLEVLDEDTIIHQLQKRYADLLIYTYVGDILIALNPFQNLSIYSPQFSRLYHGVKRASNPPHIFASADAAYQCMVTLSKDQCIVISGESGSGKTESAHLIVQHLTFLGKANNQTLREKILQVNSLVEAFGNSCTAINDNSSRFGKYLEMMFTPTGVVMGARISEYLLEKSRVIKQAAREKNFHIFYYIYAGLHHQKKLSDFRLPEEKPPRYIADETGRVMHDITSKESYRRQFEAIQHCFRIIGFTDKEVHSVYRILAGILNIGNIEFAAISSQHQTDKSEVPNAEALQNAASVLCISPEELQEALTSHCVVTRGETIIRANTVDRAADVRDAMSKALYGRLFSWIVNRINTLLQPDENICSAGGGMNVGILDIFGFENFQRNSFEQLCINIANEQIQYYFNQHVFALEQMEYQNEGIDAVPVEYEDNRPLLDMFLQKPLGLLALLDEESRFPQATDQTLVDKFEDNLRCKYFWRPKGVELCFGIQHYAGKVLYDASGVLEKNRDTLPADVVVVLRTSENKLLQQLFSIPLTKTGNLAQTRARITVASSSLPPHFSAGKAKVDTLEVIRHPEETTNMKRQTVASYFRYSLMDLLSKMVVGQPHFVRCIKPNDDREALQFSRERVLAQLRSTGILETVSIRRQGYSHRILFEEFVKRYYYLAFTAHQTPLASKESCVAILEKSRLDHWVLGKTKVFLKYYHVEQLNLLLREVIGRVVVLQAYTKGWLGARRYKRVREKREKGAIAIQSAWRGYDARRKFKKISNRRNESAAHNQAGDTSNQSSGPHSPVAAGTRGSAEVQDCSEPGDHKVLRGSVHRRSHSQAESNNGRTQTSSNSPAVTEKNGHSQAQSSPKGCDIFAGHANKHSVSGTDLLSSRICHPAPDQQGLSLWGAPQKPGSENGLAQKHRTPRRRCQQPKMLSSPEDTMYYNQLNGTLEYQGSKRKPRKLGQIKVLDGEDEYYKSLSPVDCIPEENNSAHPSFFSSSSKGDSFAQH

CCN1CCN(Cc2ccc(C(=O)Nc3ccc(C)c(Oc4ccc5c(c4)CC(=O)N5)c3)cc2C(F)(F)F)CC1 — remaining binding (binding, competition with immobilised ligand; 1 µM): 100%
O=C(c1ccc(Nc2nccc(-c3cc4ccccc4s3)n2)cc1)N1CCC(N2CCCC2)CC1 — remaining binding (binding, competition with immobilised ligand; 1 µM): 100%
CN(c1nccc(-c2cnn3ncccc23)n1)C1CC1 — remaining binding (binding; 1 µM): 83%
CNC(=O)[C@@H]1CC[C@@H](n2c(-c3ccc4cnccc4c3)nc3ccc(C(=O)NCc4cccc(C(N)=O)c4)cc32)C1 — remaining binding (binding, competition with immobilised ligand; 1 µM): 98%
CS(=O)(=O)c1cc(C2(NC(=O)c3cncc4c3cnn4-c3ccc(F)cc3)CC2)ccn1 — remaining binding (cell-free assay, competition with immobilised ligand; 1 µM): 100%
O=C(c1ccc(Nc2ncc(Cl)c(-c3ccc(Cl)s3)n2)cc1)N1CCC(N2CCCC2)CC1 — remaining binding (binding, competition with immobilised ligand; 1 µM): 100%
O=C(N[C@H]1CCCCC/C=C\C2C[C@@]2(C(=O)O)NC(=O)[C@@H]2C[C@@H](Oc3ccncc3)CN2C1=O)OC1CCCC1 (stereo partly drawn) — remaining binding (binding, competition with immobilised ligand; 1 µM): 38%
c1cnn2ncc(-c3ccnc(N4CCC45COC5)n3)c2c1 — remaining binding (binding; 1 µM): 100%
C[C@@H](c1ccc(-n2cnc3c(N)ncnc32)cc1)N1CCc2nn(C)c(Cc3ccccc3)c2C1=O — remaining binding (binding, competition with immobilised ligand; 0.1 µM): 77%
C[C@@H](c1cccc(C#N)c1)n1cc(Cl)cc(C(N)=O)c1=N — remaining binding (binding, competition with immobilised ligand; 1 µM): 100%
C[C@H]1CCN(c2nccc(-c3cnn4ncccc34)n2)C1 — remaining binding (binding; 1 µM): 100%
O=C(NCCCN1CCOCC1)c1ccc(Nc2nccc(-c3cc4ccccc4s3)n2)cc1 — remaining binding (binding, competition with immobilised ligand; 1 µM): 100%
N#CC1(c2ccccn2)CCN(Cc2cc(C(=O)N3CCCC3)c(=O)n3ccccc23)CC1 — remaining binding (cell-free assay, competition with immobilised ligand; 1 µM): 100%
CN(C)c1ncc(F)c(-c2cnn3ncccc23)n1 — remaining binding (binding; 1 µM): 100%
C=CC(=O)N1CCC(C(=O)NCC(=O)N2CCN(c3nc(-c4cnc(N)nc4C(F)F)nc(N4CCOCC4)n3)CC2)CC1 — remaining binding (binding, competition with immobilised ligand; 1 µM): 96%
C[C@H](c1ccc(F)cc1)N(Cc1cccc(C(=O)O)c1)C(=O)c1cnc2ccccc2c1 — remaining binding (binding, competition with immobilised ligand; 1 µM): 100%
CN(C)c1nccc(-c2cnc3ncccn23)n1 — remaining binding (binding; 1 µM): 79%
c1cncc(-c2cccc(Nc3nccc(NC4CCCCC4)n3)c2)c1 — remaining binding (binding, competition with immobilised ligand; 10 µM): 100%
Cc1cnn2ncc(-c3ccnc(N(C)C)n3)c2c1 — remaining binding (binding; 1 µM): 80%
CCC(=O)N[C@H]1CC[C@@H](C(=O)N(C)c2ccc(-c3nc4ccccc4o3)cc2)C1 — remaining binding (cell-free assay, competition with immobilised ligand; 1 µM): 98%
O=C(Nc1c[nH]nc1C(=O)NC1CCNCC1)c1cc(F)cc(F)c1 — remaining binding (binding, competition with immobilised ligand; 1 µM): 100%
